We go through 11 compounds from ChEMBL document CHEMBL1127337, “1-((7,7-Dimethyl-2(S)-(2(S)-amino-4-(methylsulfonyl)butyramido)bicyclo [2.2.1]-heptan-1(S)-yl)methyl)sulfonyl)-4-(2-methylphenyl)piperaz ine (L-368,899): an orally bioavailable, non-peptide oxytocin antagonist with potential utility for managing preterm labor” (J Med Chem, 1994).

Data set [1] in a line: Aqueous solubilities were determined by dissolving an crystalline hemisulfate and […] salts, respectively in water and adding acetate to pH 5.0, concentrations are expressed in free base equivalents. In kind it is ADME. The settings on record: water adjusted with acetate, read-out: S. A digest of the protocol:
(§1)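 Crystalline hemisulfate or dihydrochloride salt dissolved in water, then acetate added to pH 5.0 to measure aqueous solubility.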

In data set [2] the target is T1, Oxytocin receptor (Rattus norvegicus, UniProt P70536).
T1 sequence (P70536 whole entry): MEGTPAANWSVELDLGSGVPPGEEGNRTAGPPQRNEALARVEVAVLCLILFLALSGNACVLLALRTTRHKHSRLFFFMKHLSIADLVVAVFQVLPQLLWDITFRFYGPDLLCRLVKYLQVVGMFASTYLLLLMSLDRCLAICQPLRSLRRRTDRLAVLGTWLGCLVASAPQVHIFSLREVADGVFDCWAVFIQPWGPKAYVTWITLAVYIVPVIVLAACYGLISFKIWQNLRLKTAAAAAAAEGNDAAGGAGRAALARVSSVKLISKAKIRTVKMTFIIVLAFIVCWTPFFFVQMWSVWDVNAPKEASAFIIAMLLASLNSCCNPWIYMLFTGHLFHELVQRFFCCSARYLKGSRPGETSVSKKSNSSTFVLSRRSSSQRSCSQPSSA
Put plainly: Displacement of [3H]OT from binding to oxytocin receptor of rat uterus. A digest of the protocol:
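Competition binding against [3H]OT on uterine tissue from pregnant rats (day 22-23 of gestation) or DES-pretreated rats. IC50 is the molar concentration giving 50% displacement of radioligand.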

Data set [3] relates to Rattus norvegicus. The experiment in a line: In vivo dose given intravenously (iv) that reduces by 50% the contractile response of the in situ rat uterus to exogenous OT. In kind it is functional. A digest of the protocol: (§2)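 Anesthetized DES-pretreated rats set up for isometric recording of in situ uterine contraction; OT 1 µg/kg iv every 35 min, third response taken as 100%. Antagonist infused iv over 10 min in saline, saline with 2% DMSO, or 15% DMSO plus 15% emulphor. AD50 is the dose cutting the response to the fourth OT injection by 50% relative to vehicle-treated rats.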

Data set [4] addresses T1, Oxytocin receptor. Put plainly: In vitro antagonism of OT-induced uterine contractions, against rat uterus by measuring pA2 value. The data set is classed as functional, tissue-based. The settings on record: read-out: pA2 (converted). Put shortly: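 Uteri isolated from DES-pretreated rats and contracted with OT. pA2 is the negative log molar antagonist concentration giving a 2-fold rightward shift of the OT dose-response curve (dose ratio 2), derived from Schild plots.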

For data set [5], the system named is Rattus norvegicus. The experiment in a line: In vivo dose given intraduodenally (id) that reduces by 50% the contractile response of the in situ rat uterus to exogenous OT. In kind it is functional. A digest of the protocol: (§3)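 Uterine contraction recorded isometrically in situ in anesthetized DES-pretreated rats; OT 1 µg/kg iv at 35-min intervals, third response set as 100%. Antagonist injected intraduodenally as a suspension in saline with 1% methocel. AD50 is the dose lowering the response to the fourth OT injection by 50% against the vehicle group.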

A further data set deals with Vasopressin V1a receptor (Rattus norvegicus, UniProt P30560). Put plainly: Displacement of [3H]AVP from binding to arginine vasopressin 1a (V1a) […] of rat liver. Put shortly:
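Competition binding against [3H]AVP on liver from male rats (V1a site). IC50 is the molar concentration giving 50% radioligand displacement.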
Background: Displacement assays read how much labelled ligand stays bound in the presence of the test substance.

A further data set addresses Vasopressin V2 receptor (Rattus norvegicus, UniProt Q00788). The experiment in a line: Displacement of [3H]-AVP from binding to Vasopressin receptor V2 of rat kidney. A digest of the protocol: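 [3H]AVP competition binding on kidney medulla from male rats (V2 site). IC50 is the molar concentration displacing 50% of radioligand.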
A short description of data set [6]: Aqueous solubilities were determined by dissolving an crystalline hemisulfate and […] salts, respectively in water and adding acetate to pH 5.0, concentrations are expressed in free base equivalents. The following applies: water adjusted with acetate, read-out: S. In kind it is ADME. A digest of the protocol:
as §1

Data set [7] relates to Rattus norvegicus. The experiment in a line: in vivo dose given intravenously (iv) that reduces by 50% the contractile response of the in situ rat uterus to exogenous OT. The data set is classed as functional. Put shortly:
as §2

The test system of data set [8] is Rattus norvegicus. The experiment in a line: In vivo dose given intraduodenally (id) that reduces by 50% the contractile response of the in situ rat uterus to exogenous OT; ca.20. The data set is classed as functional. Put shortly: as §3
Data set [9] has as its system Rattus norvegicus. Put plainly: AD50 value which refers to the dose given intravenously (iv) that reduces by 50% the contractile response of the in situ rat uterus to exogenous OT was determined for the compound in vivo. The data set is classed as functional. Put shortly:
as §2

Data set [10] concerns Rattus norvegicus. The experiment in a line: In vivo dose given intraduodenally (id) that reduces by 50% the contractile response of the in situ rat uterus to exogenous OT; NA=Inactive at 1.0. In kind it is functional, organism-based. Put shortly:
as §3

Data set [11] deals with Rattus norvegicus. Put plainly: In vivo dose given intraduodenally (id) that reduces by 50% the contractile response of the in situ rat uterus to exogenous OT; NA=Inactive at 3.0 mg/Kg. The data set is classed as functional, organism-based. Put shortly:
as §3

For data set [12], the target named is T1, Oxytocin receptor. Put plainly: In vitro antagonism of OT-induced uterine contractions, against rat uterus by measuring pA2 value which refers to the negative logarithm of the molar concentration. In kind it is functional, tissue-based. The following applies: read-out: pA2 (converted). A digest of the protocol:
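Uteri isolated from diethylstilbestrol-pretreated rats; contractions evoked by oxytocin. pA2 = negative log of molar antagonist concentration giving a 2-fold rightward shift of the oxytocin dose-response curve (dose ratio 2), derived by Schild analysis.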

In data set [13] the test system is Rattus norvegicus. The experiment in a line: In vivo dose given intraduodenally (id) that reduces by 50% the contractile response of the in situ rat uterus to exogenous OT; ca.2. The data set is classed as functional. A digest of the protocol:
as §3

As usually defined, the IC50 is the concentration that inhibits the measured activity by half. Low readings indicate greater potency in that assay, high ones weaker potency in that assay.

SMILES strings stand for the structures. Activity calls are given as the source filed them. No cut-off for these calls is given here. Where only a bound is given, the exact number is not on record here.

Sequence of Vasopressin V1a receptor (P30560 whole entry): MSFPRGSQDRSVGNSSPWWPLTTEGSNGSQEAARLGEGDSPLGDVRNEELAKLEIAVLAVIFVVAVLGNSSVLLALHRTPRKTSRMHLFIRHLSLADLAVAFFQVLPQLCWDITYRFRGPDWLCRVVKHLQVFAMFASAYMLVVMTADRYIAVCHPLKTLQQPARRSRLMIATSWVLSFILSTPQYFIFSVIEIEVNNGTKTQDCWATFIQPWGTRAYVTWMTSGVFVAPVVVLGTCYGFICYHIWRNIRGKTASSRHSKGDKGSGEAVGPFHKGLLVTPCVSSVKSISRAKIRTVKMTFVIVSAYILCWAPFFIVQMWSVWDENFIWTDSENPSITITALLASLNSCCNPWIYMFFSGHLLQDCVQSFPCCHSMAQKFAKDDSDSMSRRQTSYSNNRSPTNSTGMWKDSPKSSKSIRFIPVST
Sequence of Vasopressin V2 receptor (Q00788 whole entry): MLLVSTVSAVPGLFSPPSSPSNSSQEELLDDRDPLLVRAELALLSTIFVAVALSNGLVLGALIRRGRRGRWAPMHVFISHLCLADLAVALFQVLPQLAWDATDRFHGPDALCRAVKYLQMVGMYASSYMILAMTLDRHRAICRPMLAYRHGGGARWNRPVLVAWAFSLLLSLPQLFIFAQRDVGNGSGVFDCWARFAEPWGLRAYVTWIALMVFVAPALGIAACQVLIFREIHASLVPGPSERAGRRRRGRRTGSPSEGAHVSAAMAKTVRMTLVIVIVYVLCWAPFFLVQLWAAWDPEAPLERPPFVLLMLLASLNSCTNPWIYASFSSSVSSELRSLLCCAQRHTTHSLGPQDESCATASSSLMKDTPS

Regarding `Cc1ccccc1N1CCN(S(=O)(=O)C[C@]23CCC(C[C@@H]2NC(=O)[C@H](CCS(C)(=O)=O)N(C)C)C3(C)C)CC1`, the solubility in [1] was 3100 µg/mL. The IC50 worked out at 4.9 nM on Oxytocin receptor [2], 360 nM at Vasopressin V1a receptor and 290 nM at Vasopressin V2 receptor. In addition, the AD50 in the data set on Rattus norvegicus [3] was 0.13 mg/kg; with Rattus norvegicus [5], 2.6 mg/kg. Also, the Kb on Oxytocin receptor [4] is 1 nM.

With `CC1(C)C2CC[C@@]1(CS(=O)(=O)N1CCC3(CCc4ccccc43)CC1)[C@@H](NC(=O)[C@@H](N)CCS(C)(=O)=O)C2`, in data set [6], the solubility is 1500 µg/mL. For the same compound, the IC50 on Oxytocin receptor [2] was determined as 12 nM; at Vasopressin V1a receptor, 890 nM; at Vasopressin V2 receptor, 2400 nM. The AD50 with Rattus norvegicus [7] is 0.84 mg/kg; in the data set on Rattus norvegicus [8] it was 20 mg/kg.

On to `CN[C@@H](CCS(C)(=O)=O)C(=O)N[C@H]1CC2CC[C@]1(CS(=O)(=O)N1CCN(c3ccccc3C)CC1)C2(C)C`, for which the IC50 on Oxytocin receptor [2] stood at 9.2 nM; on Vasopressin V1a receptor, 320 nM; on Vasopressin V2 receptor, 350 nM.

Turning to `CCN(CC)[C@@H](CCS(C)(=O)=O)C(=O)N[C@H]1CC2CC[C@]1(CS(=O)(=O)N1CCN(c3ccccc3C)CC1)C2(C)C`, in data set [1], the solubility is 230 µg/mL. Further, the IC50 at Oxytocin receptor [2] amounted to 18 nM; on Vasopressin V1a receptor it was 1300 nM; at Vasopressin V2 receptor it was 310 nM.

For the compound `Cc1ccccc1N1CCN(S(=O)(=O)C[C@]23CCC(C[C@@H]2NC(=O)[C@H](CCS(C)(=O)=O)NC2CCS(=O)(=O)CC2)C3(C)C)CC1`, the solubility in data set [1] is below 300 µg/mL. Also, the IC50 on Oxytocin receptor [2] came out at 1.4 nM; on Vasopressin V1a receptor, 440 nM; at Vasopressin V2 receptor, 160 nM. The same compound gave an AD50 with Rattus norvegicus [9] of 0.031 mg/kg. For the same compound, the AD50 entry in the data set on Rattus norvegicus [10] is “inactive”.

Regarding `Cc1ccccc1N1CCN(S(=O)(=O)C[C@]23CCC(C[C@@H]2NC(=O)[C@H](CCS(C)(=O)=O)N(CCO)CCO)C3(C)C)CC1`, the solubility in [6] is 190 µg/mL. Besides, the IC50 on Oxytocin receptor [2] stood at 2.8 nM; at Vasopressin V1a receptor it was 650 nM; at Vasopressin V2 receptor it was 240 nM. The AD50 in the data set on Rattus norvegicus [3] came to 0.087 mg/kg. The AD50 result in the data set on Rattus norvegicus [11] was “inactive”.

Consider `Cc1ccccc1N1CCN(S(=O)(=O)C[C@]23CCC(C[C@@H]2NC(=O)[C@H](CCS(C)(=O)=O)NC2CCCCC2)C3(C)C)CC1`, for which the values for the IC50 on Oxytocin receptor [2], at Vasopressin V1a receptor and at Vasopressin V2 receptor were 15 nM, 600 nM and 230 nM, respectively.

Turning to `Cc1ccccc1N1CCN(S(=O)(=O)C[C@]23CCC(C[C@@H]2NC(=O)[C@H](CCS(C)(=O)=O)NC2CCOCC2)C3(C)C)CC1`, in [1], the solubility was 360 µg/mL. Moreover, the figures for the IC50 at Oxytocin receptor [2], at Vasopressin V1a receptor and on Vasopressin V2 receptor were 2.4 nM, 680 nM and 270 nM, respectively. For the same compound, the AD50 in the data set on Rattus norvegicus [3] was 0.045 mg/kg; with Rattus norvegicus [5] it was 1.4 mg/kg.

With `Cc1ccccc1N1CCN(S(=O)(=O)C[C@]23CCC(C[C@@H]2NC(=O)[C@@H](N)CCS(C)(=O)=O)C3(C)C)CC1`, the solubility in data set [1] was 3700 µg/mL. Also, the IC50 at Oxytocin receptor [2] was determined as 8.9 nM; on Vasopressin V1a receptor, 370 nM; at Vasopressin V2 receptor, 570 nM. Besides, the AD50 in the data set on Rattus norvegicus [3] amounted to 0.35 mg/kg; with Rattus norvegicus [5], 7 mg/kg. Also, at Oxytocin receptor [12], the Kb was 1.26 nM.

`CC1(C)C2CC[C@@]1(CS(=O)(=O)N1CCC3(CCc4ccccc43)CC1)[C@@H](NC(=O)[C@@H](N)CCC(N)=O)C2`: the half-maximal inhibitory concentration (IC50) on Oxytocin receptor [2] is 12 nM; on Vasopressin V1a receptor, 2300 nM; on Vasopressin V2 receptor, 5100 nM. Also, the AD50 in the data set with Rattus norvegicus [5] was above 30 mg/kg; in the data set on Rattus norvegicus [13], 2 mg/kg.

Take `Cc1ccccc1N1CCN(S(=O)(=O)C[C@]23CCC(C[C@@H]2NC(=O)[C@H](CCS(C)(=O)=O)NC2CCNCC2)C3(C)C)CC1`: in data set [1], the solubility stood at 3000 µg/mL. Moreover, the IC50 on Oxytocin receptor [2] turned out to be 1.3 nM; on Vasopressin V1a receptor it was 220 nM; at Vasopressin V2 receptor it was 130 nM. The compound further gave an AD50 in the data set with Rattus norvegicus [3] of 0.021 mg/kg. For the same compound, the AD50 entry in the data set on Rattus norvegicus [10] was “inactive”.
